Data taken from article PMC8634121 (Brain, 2021).

Key:
[1] = target: T1, SAM-TIR protein (human SARM1) (Homo sapiens, UniProt Q6SZW1); experiment: Washout assay with plate-bound SAM-TIR; type: biochemical; details: 2 h treatment, plates rinsed, assayed 60 min after removal of compound
T1 sequence (Q6SZW1 408-700): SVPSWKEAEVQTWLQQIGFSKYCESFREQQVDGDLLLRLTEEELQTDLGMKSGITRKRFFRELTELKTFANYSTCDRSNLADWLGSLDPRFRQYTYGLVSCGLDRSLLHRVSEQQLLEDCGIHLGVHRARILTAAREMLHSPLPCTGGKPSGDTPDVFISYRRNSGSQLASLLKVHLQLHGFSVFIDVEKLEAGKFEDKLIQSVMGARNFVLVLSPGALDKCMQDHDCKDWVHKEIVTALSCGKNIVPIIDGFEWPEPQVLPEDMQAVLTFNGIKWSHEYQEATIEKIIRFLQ
In short: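 SAM-TIR lysate (30 µg/ml total protein) was captured via its Strep-tag on Strep-Tactin XT plates, and unbound material was rinsed off. Bound enzyme was exposed to test compound for 2 h, rinsed, then held in assay solution without NAD+ for 0, 10 or 60 min. Wells were rinsed again, and activity was started by adding NAD+. A reversible reference inhibitor was run alongside.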

mouse DRG neurons = experiment: Axon degeneration assay after axotomy in mouse DRG cultures; type: cell-based; details: 3 h pulse at 10 µM, compound removed, axotomy immediately; examined 16-72 h
In short: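 Embryonic day 13.5 C57BL/6J mouse DRGs were trypsin/EDTA-dissociated (37°C, 15 min) and spot-plated at 5000 cells/well on poly-D-lysine/laminin in Neurobasal/B27 with NGF, uridine and fluorodeoxyuridine. At DIV 6–7, cultures got a 3 h pulse of test compound at 10 µM (from 10 mM DMSO stock; […] DMSO final). Compound was rinsed out, […]. Axons were manually cut with a micro-blade, then PFA-fixed and immunostained.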

SARM1 inhibition after compound removal [1]: Substantial loss of inhibition
SMILES: Ic1cccc2cnccc12 [DSRM-3716]
axonal protection after compound removal (mouse DRG neurons): completely lost
